Data on 31 molecules can be found in ChEMBL document CHEMBL1139091, “Synthesis and antimycobacterial evaluation of benzofurobenzopyran analogues” (2007).

Experiment [1] relates to Mycobacterium tuberculosis. The experiment can be described thus: Antimycobacterial activity against Mycobacterium tuberculosis H37Rv after 6 days by microdilution resazurin assay. It is filed as functional. As to conditions: 144 h. Summed up:
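M. tuberculosis H37Rv inoculum grown in Dubos medium with 10% ADC. Twofold dilutions in Dubos broth, 500 to 0.9 µg/mL, with DMSO and isoniazid controls. Incubated 6 days at 37 °C, then 0.01% resazurin added for 24 h more. Read by colour change (blue to pink) and OD 530–630 nm. MIC95 (>95% growth inhibition) derived by curve fitting.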
(Dilution methods test growth across graded concentrations, often in twofold steps.)

Experiment [2] has as its system Mycolicibacterium smegmatis. Description: Antimycobacterial activity against Mycobacterium smegmatis mc2155 after 48 hrs by microdilution resazurin assay. Format: functional. The following applies: str. MC2 155, 48 h. The essentials:
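Inoculum of M. smegmatis mc²155 grown in Dubos medium + 10% ADC; twofold serial dilutions in Dubos broth, 500 to 0.9 µg/mL. DMSO and isoniazid controls. 48 h at 37 °C, then 0.01% resazurin added, further 24 h. Growth is read as blue-to-pink change plus OD 530–630 nm.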

Each structure is given as a SMILES string. Converted amounts (≈) assume the structure as drawn.

Take `C#CC(C)(C)Oc1ccc(-c2ccccc2)cc1`: the MIC95 in experiment [1] and in experiment [2] was over 100 µg/mL in each case.

`O=C(c1ccc(O)cc1)c1ccc(O)cc1`: the figures for the MIC95 in experiment [1] and in experiment [2] were 125 µg/mL (≈ 584 µM) and 62 µg/mL (≈ 289 µM), respectively. The corresponding values for `CC1(C)C=Cc2cc(Oc3ccccc3)ccc2O1` are over 500 µg/mL and 70 µg/mL (≈ 277 µM). In the same order, the values of `C#CC(C)(C)Oc1ccc2oc3c(c2c1)CCCC3` are over 100 µg/mL and over 100 µg/mL.

For `CC1(C)C=Cc2cc(C(=O)c3ccc(O)cc3)ccc2O1`, the figures for the MIC95 in experiment [1] and in experiment [2] were 62 µg/mL (≈ 221 µM) and 32 µg/mL (≈ 114 µM), respectively.

`CC1(C)C=Cc2cc(-c3ccccc3)ccc2O1`: the MIC95 in experiment [1] and in experiment [2] was over 500 µg/mL each time. For the molecule `CC1(C)C=Cc2cc3oc4ccccc4c3cc2O1`, the MIC95 in experiment [1] turned out to be 35 µg/mL (≈ 140 µM); in experiment [2] it was 20 µg/mL (≈ 79.9 µM). The corresponding values for `CC(=O)c1cc2oc3ccccc3c2c2c1OC(C(C)C)C2` (stereo unspecified) are over 500 µg/mL and over 500 µg/mL. In the same order, the values of `CC(=O)c1ccc2oc3ccc(O)cc3c2c1` are 8 µg/mL (≈ 35.4 µM) and over 500 µg/mL. For `CC(=O)c1ccc2oc3ccc(C(C)=O)cc3c2c1`, the figures for the MIC95 in experiment [1] and in experiment [2] were 10 µg/mL (≈ 39.6 µM) and 5 µg/mL (≈ 19.8 µM), respectively. The corresponding values for `CC1(C)C=Cc2cc(C(O)c3ccccc3)ccc2O1` (stereo unspecified) are 20 µg/mL (≈ 75.1 µM) and 20 µg/mL (≈ 75.1 µM). The corresponding values for `CC1(C)CCc2cc(Cc3ccccc3)ccc2O1` are 30 µg/mL (≈ 119 µM) and over 500 µg/mL. In the same order, the values of `Oc1ccc2oc3ccc(O)cc3c2c1` are 15 µg/mL (≈ 74.9 µM) and 15 µg/mL (≈ 74.9 µM).

For `CC(=O)c1ccc2oc3ccc4c(c3c2c1)C=CC(C)(C)O4`, the MIC95 in experiment [1] and in experiment [2] was over 500 µg/mL each time.

Take `CC1(C)C=Cc2cc(C(O)c3cccnc3)ccc2O1` (stereo unspecified): the MIC95 in experiment [1] and in experiment [2] was 62 µg/mL (≈ 232 µM) each time.

With `CC1(C)C=Cc2c(ccc3oc4c(c23)CCCC4)O1`, the MIC95 was 120 µg/mL (≈ 472 µM) in experiment [1] and over 500 µg/mL in experiment [2]. Take `C#CC(C)(C)Oc1ccc(Oc2ccccc2)cc1`: the MIC95 in experiment [1] and in experiment [2] was over 100 µg/mL throughout.

Consider `C#CC(C)(C)Oc1cccc(-c2ccccc2)c1`, for which the MIC95 in experiment [1] and in experiment [2] was over 100 µg/mL in each case. With `CC1(C)C=Cc2c(ccc3oc4ccccc4c23)O1`, the MIC95 in experiment [1] and in experiment [2] was 10 µg/mL (≈ 40 µM) each time.

In the case of `CC1(C)CCc2cc3oc4ccccc4c3cc2O1`, the MIC95 in experiment [1] is over 500 µg/mL; in experiment [2], 40 µg/mL (≈ 159 µM).

Regarding `CC1(C)CCc2c(ccc3oc4ccccc4c23)O1`, the MIC95 in experiment [1] and in experiment [2] was 10 µg/mL (≈ 39.6 µM) each time.

For `Oc1ccc2oc3c(c2c1)CCCC3`, the MIC95 in experiment [1] amounted to 500 µg/mL (≈ 2660 µM); in experiment [2], 31 µg/mL (≈ 165 µM). The corresponding values for `CC1(C)CCc2c(c(Br)cc3oc4ccccc4c23)O1` are over 500 µg/mL and over 500 µg/mL.

Turning to `CC(=O)c1cc2oc3ccccc3c2c2c1OC(C)(C)CC2`, the MIC95 in experiment [1] and in experiment [2] was over 500 µg/mL throughout. In experiment [1], `Oc1ccc2oc3ccccc3c2c1` displayed an MIC95 of 25 µg/mL (≈ 136 µM). Regarding `CC1(C)C=Cc2cc3oc4ccccc4c3c(Br)c2O1`, the MIC95 in experiment [1] is 30 µg/mL (≈ 91.1 µM); in experiment [2], 120 µg/mL (≈ 365 µM). With `CC1(C)CCc2cc(C(=O)c3ccccc3)ccc2O1`, the MIC95 worked out at 30 µg/mL (≈ 113 µM) in experiment [1] and 50 µg/mL (≈ 188 µM) in experiment [2].

As for `CC1(C)C=Cc2cc(C(=O)c3ccccc3)ccc2O1`, the MIC95 in experiment [1] was 40 µg/mL (≈ 151 µM); in experiment [2], 20 µg/mL (≈ 75.7 µM). In the same order, the values of `CC1(C)CCc2cc(C(=O)c3ccccc3)c(O)cc2O1` are 62 µg/mL (≈ 220 µM) and 4 µg/mL (≈ 14.2 µM).

As for `C#CC(C)(C)Oc1ccc2oc3ccc(C(C)=O)cc3c2c1`, the MIC95 in experiment [1] and in experiment [2] was over 100 µg/mL each time. Take `NNC(=O)c1ccncc1` [ISONIAZID]: the MIC95 came to 0.1 µg/mL (≈ 0.729 µM) in experiment [1] and 12 µg/mL (≈ 87.5 µM) in experiment [2].
